# Source: ChEMBL document CHEMBL1150062, “Phospholipase A2 inhibitors from marine organisms” (J Nat Prod, 1992)
# The source made the active and inactive calls. No cut-off for these calls is given here.
# How the values were obtained:
# [1] = molecular target: T1, Phospholipase A2 (Apis mellifera) (UniProt B7UUK1); assay: Inhibition of bee venom PLA2 assessed as inactivation of enzyme at 2 ug/ml; set-up: scale not given: the % may be the effect or the level left
# T1 sequence (whole entry): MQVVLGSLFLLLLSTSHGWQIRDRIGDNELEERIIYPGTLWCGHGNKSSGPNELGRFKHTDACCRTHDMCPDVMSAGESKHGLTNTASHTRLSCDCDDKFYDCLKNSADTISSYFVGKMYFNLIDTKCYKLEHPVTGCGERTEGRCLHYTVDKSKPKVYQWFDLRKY
# [2] = molecular target: T1, Phospholipase A2 (Apis mellifera); assay: Inhibition of bee venom PLA2 at 4 uM
# Phospholipase A2 = molecular target: T2, Phospholipase A2 (Apis mellifera, UniProt B7UUK1); assay: (§1) Inhibition of bee venom PLA2
# T2 sequence (B7UUK1 whole entry): T1 sequence (whole entry)
# [3] = molecular target: T1, Phospholipase A2 (Apis mellifera); assay: Inhibition of bee venom PLA2 assessed as inactivation of enzyme at 1.6 ug/ml; set-up: scale not given: the % may be the effect or the level left
# Summary of the method: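 ³H-dipalmitoyl phosphatidylcholine (1.36 mM, Triton X-100 mixed micelles) in 10 mM HEPES, 1 mM CaCl2, pH 7.4. Bee venom PLA2 (100 units/ml) preincubated 1 h at 41° with compound from 10 mg/ml stock, then added to substrate for 15 sec at 41°. Acid-quenched, released palmitic acid extracted and scintillation counted, corrected for background and extraction efficiency. % inactivation vs vehicle, triplicate mean.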
# [4] = molecular target: T3, Phospholipase A2, membrane associated (Homo sapiens) (UniProt P14555); assay: Inhibition of human synovial fluid-PLA2; details: concentration not given here
# T3 sequence (whole entry): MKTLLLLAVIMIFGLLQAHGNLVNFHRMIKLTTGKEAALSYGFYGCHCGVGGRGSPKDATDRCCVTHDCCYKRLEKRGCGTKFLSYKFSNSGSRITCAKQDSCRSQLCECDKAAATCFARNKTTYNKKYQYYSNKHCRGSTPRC
# [5] = molecular target: T1, Phospholipase A2 (Apis mellifera); assay: as §1
SMILES,Activity [1],also measured
CC1=C[C@H]2Cc3ccoc3C(C)(C)[C@H]2CC1,inactive,–
CCCC(=O)O[C@@H]1C[C@H]2C(C)(C)CCC[C@]2(C)C2CC[C@H]3C(=O)O[C@H]4O[C@@H](O)[C@]21[C@H]43 (stereo partly specified),65%,–
CC1(C)CCC[C@]2(C)[C@H]3C[C@@H](O)[C@]4(C)[C@H](C=O)C(C=O)=CC[C@H]4[C@]3(C)CC[C@@H]12,–,inhibition [2]: < 70%
CC1=C(CC/C(C)=C/CC/C(C=O)=C\C=C\C2=CC(=O)O[C@H]2O)C(C)(C)CCC1,–,IC50 (Phospholipase A2): 0.28 µM
CC1=CC(CC2=CC(=O)OC2O)C(C(C)C)CC1 (stereo unspecified),60%,–
CC1=C(CC/C(C)=C/CCC2=CC[C@H](C3=CC(=O)O[C@H]3O)O[C@H]2O)C(C)(C)CCC1 [MANOALIDE],–,IC50 (Phospholipase A2): 0.04 µM
CC1=CC2C[C@]34OC(=O)C[C@]3(O4)C(C)(C)C2CC1 (stereo partly specified),inactive,–
Oc1cc(Cc2c(O)cc(O)c(Br)c2O)c(Br)c(Br)c1O,–,Activity [3]: 96%
CCCC(=O)O[C@H]1[C@@H](O)[C@@]23C(CC[C@H]4C(=O)O[C@@H](O[C@H]2O)[C@H]43)[C@@]2(C)CCCC(C)(C)[C@@H]12 (stereo partly specified),44%,–
CC1=C(CC/C(C)=C/CC/C(C)=C/CCC2=CC(=O)OC2O)C(C)(C)CCC1 (stereo unspecified) [LUFFARIELLOLIDE],–,IC50 (Phospholipase A2): 0.23 µM; inhibition [4]: 98%
C=C1CCC[C@H]2[C@](C)(CC3=C(O)C(=O)C=C(OC)C3=O)[C@@H](C)CC[C@]12C,–,Activity [5]: inactive
CC1=C[C@H]2Cc3occc3C(C)(C)[C@H]2CC1,inactive,–
CC(=O)O[C@H]1C[C@@H]2[C@@]3(C)CCCC(C)(C)[C@@H]3CC[C@@]2(C)[C@@H]2CC=C(C=O)[C@H](C=O)[C@@]12C [SCALARADIAL],–,IC50 (Phospholipase A2): 0.07 µM
CCCC(=O)O[C@H]1[C@@H](OC(C)=O)[C@@]23C(CC[C@H]4C(=O)O[C@@H](O[C@H]2O)[C@H]43)[C@@]2(C)CCCC(C)(C)[C@H]12 (stereo partly specified),50%,–
CC1=CC2C[C@]3(O)OC(=O)C=C3C(C)(C)C2CC1 (stereo partly specified),60%,–
Oc1cc(Cc2c(O)c(Br)c(O)c(Cc3cc(O)c(O)c(Br)c3Br)c2O)c(Br)c(Br)c1O,–,Activity [3]: 96%
CC(=O)O[C@@H]1O[C@H]2OC(=O)[C@H](C)C3=C([C@@]4(C)CCCC(C)(C)C4)C[C@@H](OC(C)=O)[C@@H]1[C@H]32,60%,–
C=C1CCCC(C)(C)[C@@H]2CC[C@@](C)([C@H]3[C@H]4CC(=O)O[C@H]4O[C@H]3O)[C@H]12,48%,–
CC1(C)CCC[C@]2(C)[C@H]3C[C@@H](O)[C@]4(C)[C@@H](C=O)C(C=O)=CC[C@H]4[C@]3(C)CC[C@@H]12,–,IC50 (Phospholipase A2): 0.2 µM
C=C([C@@H]1[C@@H](OC(C)=O)O[C@@H]2OC(=O)C[C@@H]21)[C@H]1CC[C@H]2C(C)(C)CCC[C@]12C,66%,–
